Measurements taken from PubChem BioAssay AID1885 (Broad Institute, 2009).
Out of some 300,000 compounds screened, about 4,400 (1.5%) were called active. Many of the other results were omitted from the sample, so actives are more common in it than they were. A number with no mark means an inactive call.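 How the source made its calls: active means mean inhibition across valid replicates above about 55% (limit read from the data); inconclusive means mean below that limit but half or more replicates reach it; inactive means mean below it, under half of replicates reach it.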

Experiment: inhibitors of intracellular T. cruzi growth, primary screen, luminescence, NIH3T3 host cells (AID 1885);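 further: signal also drops with host cell toxicity which is not excluded here; 0% = plate median of DMSO wells and 100% = zero luminescence signal; higher percent means less beta-gal luminescence so fewer parasites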
Settings: T. cruzi beta-gal in NIH3T3, luminescence, 90 h; hits give high values; concentration not given here
Summary of the method: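 Material: NIH/3T3 host cells with β-galactosidase reporter T. cruzi; Input: 5,000 host fibroblasts per well; Medium: DMEM, 2% fetal bovine serum; Compound: 50 nL DMSO compound solution per well; Schedule: 3 h host attachment, then at least 90 h co-culture; Detection: luminescent β-galactosidase signal after 60 min lysis.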

Structure (SMILES)	inhibition
CC(NS(=O)(=O)c1ccc(Br)cc1)C(=O)NCC1CCCO1 (stereo not drawn)	0.0781%
c1ccc(NCc2cccc3ccccc23)nc1	1.93%
COc1ccccc1CCNC(=O)C1CCN(C(=O)/C=C/c2ccccc2)CC1	-2.7%
CC1CCC2CCCCC2N1C(=O)c1cc([N+](=O)[O-])cc([N+](=O)[O-])c1 (stereo not drawn)	56% (active)
O=C(Nc1ccccc1Cl)Nc1cccc2cccnc12	3.14%
c1ccc2c(C[n+]3csc4ccccc43)cccc2c1	59.8% (active)
Cc1cccc([C@@H]2[C@@H]3C(=O)N(Cc4ccccc4)C(=O)[C@@H]3[C@]3(Cc4ccc(Cl)cc4)C(=O)N(c4cccc(Cl)c4)C(=O)N23)c1	-3.42%
O=C(N/N=C/c1cccc(OC(=O)c2ccc([N+](=O)[O-])cc2)c1)c1cccnc1	-36.5%
CC(Oc1ccc(Br)cc1)C(=O)NCC(c1ccco1)N1CCCCC1 (stereo not drawn)	-0.255%
C=CCNC(=S)/N=c1/ccccn1Cc1ccccc1	36.1%
O=S(=O)(Nc1cccc(-c2ccc(N3CCOCC3)nn2)c1)c1ccc(Cl)c(Cl)c1	-4.53%
COc1ccc(NC(=O)CN(C)C(=O)/C=C/c2cn(Cc3ccccc3)nc2-c2cccnc2)cc1	4%
COc1ccc(C(=O)NCC2CCCN2S(=O)(=O)c2cccs2)cc1OC (stereo not drawn)	-3.88%
Cc1ccc(N=C2SCCCN2C(=O)c2cccc(N3C(=O)CCC3=O)c2)cc1Cl	35.8%
CCCOc1ccc(C(=O)NCCc2ccccc2)cc1	9.57%
Oc1ccc(N=Nc2nccs2)c(O)c1	47.7%
CCOc1ccc(-c2cc(C(=O)N/N=C/c3ccc(O)cc3)c3ccccc3n2)cc1	18.7%
CS(=O)(=O)N(CC(=O)N1CCc2ccccc2C1)c1ccc(Br)cc1	17.3%
CN(C)CCCN(C(=O)c1ccc(S(=O)(=O)N2CCCc3ccccc32)cc1)c1nc2ccc(F)cc2s1	22.9%
COc1ccc(CNc2cc(C)cc(C)c2)cc1OC	-0.404%

Structure (SMILES)	inhibition
Cc1cc(/C=N/NC(=O)c2cccnc2)c(C)n1CC(C)C	-5.46%
CSCCC(NC(=O)c1ccco1)C(=O)Nc1cc(C)ccn1 (stereo not drawn)	-2.39%
CN(C)CCCCCN(C)Cc1cc2ccccc2o1	69.5% (active)
N=c1c2c(-c3ccccc3)c(-c3ccccc3)n(Cc3ccccc3)c2ncn1CCCO	70.5% (active)
COc1cc2ccccc2cc1C(=O)Nc1nc(C)c(C(C)=O)s1	-2.79%
CCN(CC(=O)Nc1cc(Cl)ccc1C)C(=O)CN1C(=O)NC2(CCCC2)C1=O	2.7%
CN1CCN(c2ccc(S(=O)(=O)N3CCCCC3)cc2NC(=O)Cc2ccccc2F)CC1	45.1%
Fc1ccccc1COc1cccc2cccnc12	-0.777%
O=C(Nc1ccc(-c2csc(Nc3cccc(C(F)(F)F)c3)n2)cc1)c1cccc(C(F)(F)F)c1	58.5% (active)
Cc1ccc(Nc2nc(CSc3nnc(-c4ccncc4)n3-c3ccccc3C)cs2)cc1	57.4% (active)
CCc1ccc(S(=O)(=O)N/N=C\c2ccc([N+](=O)[O-])o2)cc1	19%
Cc1occc1C(=O)NNC(=S)NCC(C)C	-18.5%
CCOC(=O)c1cnc(-n2nc(C)cc2C)nc1Nc1cccc(C(C)=O)c1	-12.3%
CS(=O)(=O)c1ccc2nc(NC(=O)c3ccc(N4CCCC4=O)cc3)sc2c1	0.975%
COc1ccccc1CN(C)C(=O)c1cc2ccccc2o1	0.505%
CC(C)c1nc(SCC(=O)NC(=O)NC(C)(C)C)n[nH]1	-2.85%
O=C(Nc1cc2c3c(c1)C1CCCC1CN3CC1CCCC21)c1ccc([N+](=O)[O-])cc1 (stereo not drawn)	82.1% (active)
N#C/C(=C\C1=C(N2CCOCC2)C(=C\c2ccccc2)/CC1)C(=O)Nc1ccccc1F	57.8% (active)
Cc1ccc(-c2csc(NC(=O)C3=COCCO3)n2)cc1C	71.6% (active)
CC(=O)Nc1cccc(NC(=O)c2ccc3c(c2)CCN3S(C)(=O)=O)c1	-5.53%

Structure (SMILES)	inhibition
CC1=NCCN1S(=O)(=O)c1cccc([N+](=O)[O-])c1	7.48%
O=C(CN1CCN(S(=O)(=O)c2ccc(Br)cc2)CC1)Nc1ccccc1C(=O)c1ccccc1	56% (active)
CC(C)c1nc(N2CCOCC2)c(C#N)c2c1COC(C)(C)C2	12.5%
Cc1ccc(C(C)(C)C)c(OCCCCN2CCCC2)c1	27.7%
COc1cccc(CNCCc2c[nH]c3ccccc23)c1OCc1ccccc1F	39.3%
O=C(/C=C/c1ccc(Cl)c([N+](=O)[O-])c1)c1cccnc1	34%
CSc1nc2ccccc2cc1/C=C(\C#N)c1ccc(Cl)cc1Cl	4.89%
OC(CNCC1CCCO1)Cn1c2ccc(Br)cc2c2cc(Br)ccc21 (stereo not drawn)	55.2% (active)
O=C1CN(C(=O)COc2c(Cl)cccc2Cl)c2ccccc2N1	-8.97%
CCOc1ccc(S(=O)(=O)Nc2nc3cc(OC)ccc3s2)cc1	-7.46%
CC(NC(=O)COC(=O)c1ccc2c(c1)OCO2)c1ccccc1 (stereo not drawn)	-10.2%
COc1ccc(C2c3[nH]c4ccccc4c3C[C@H]3C(=O)N(CC(C)C)CC(=O)N23)c(OC)c1 (stereo partly drawn)	9.19%
CCCNC(=O)CCc1c(C)nc2c(c(C)nn2-c2ccc(C)cc2)c1C	63.7% (active)
Cc1c(C(=O)N2CCCC2)c(S(=O)(=O)NCC(C)c2ccccc2)c(C)n1C (stereo not drawn)	-5.32%
O=C(Cc1ccc(S(=O)(=O)N2CCOCC2)s1)N1CCN(c2ccc(C(F)(F)F)cc2[N+](=O)[O-])CC1	31%
COc1cccc2sc(N(CCCN(C)C)C(=O)C(c3ccccc3)c3ccccc3)nc12	31.5%
COc1ccc(NC(=O)c2cc(-c3ccc(C)o3)nc3ccccc23)cc1	14.8%
COc1ccc(C[C@H]2CN3C(=NC[C@H]3C)N2CCNC(=O)CCC2CCCCC2)cc1	-4.54%
